Data taken from ChEMBL document CHEMBL1781920, “Synthesis and antimicrobial activity of some new 4-hetarylpyrazole and furo[2,3-c]pyrazole derivatives” (2011).
In brackets after ≈: the same amount, converted by molar mass.

Assays:
Type in all cases: functional
Bacillus thuringiensis [1] = test: Antibacterial activity against Bacillus thuringiensis ATCC 6051 after 24 hrs by serial dilution method; conditions: ATCC 6051, 24 h
Method in brief: (§1)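 Broth microdilution in Mueller–Hinton broth, run only for compounds giving zones >14 mm in the disk test. DMF stocks were diluted twofold from 500 to 3.125, and about 10⁶ CFU/mL bacteria were added per well. Sealed plates were kept at 37 °C for 24 h in a humid chamber. MIC was taken as the lowest concentration without visible turbidity.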

Fusarium oxysporum [2] = test: Antifungal activity against Fusarium oxysporum ATCC 16417 after 48 hrs by serial dilution method; conditions: ATCC 16417, 48 h
Method in brief: (§2)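 MICs were measured by microdilution in Sabouraud liquid medium, for compounds with disk zones >14 mm. DMF stocks were serially diluted twofold across 500–3.125. Sealed plates were incubated at 37 °C for 48 h in a humid chamber. The lowest concentration with no visible turbidity was recorded as the MIC.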

Bacillus subtilis [3] = test: Antibacterial activity against Bacillus subtilis ATCC 6633 at 1 mg/ml after 24 hrs by agar-diffusion method; conditions: ATCC 6633, 24 h, read-out: IZ
Method in brief: (§3)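 Agar disk diffusion on nutrient agar seeded with about 10⁶ CFU/mL of the test bacterium. Filter-paper disks were impregnated with compound in DMF at 1 mg/mL, two disks per plate, in triplicate. DMF alone served as control. Plates were incubated at 37 °C for 24 h, and the mean inhibition-zone diameter was recorded in mm.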

Botrytis fabae [4] = test: Antifungal activity against Botrytis fabae ATCC 14862 at 1 mg/ml after 48 hrs by agar-diffusion method; conditions: ATCC 14862, 48 h, read-out: IZ
Method in brief: (§4)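 Fungi were seeded at 10⁴ CFU/mL onto nutrient agar plates. Filter-paper disks carried compound dissolved in DMF at 1 mg/mL, two disks per plate, in triplicate, with a DMF-only control. After 48 h incubation at 37 °C, the average diameter of the growth-inhibition zone was read in mm.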

Pseudomonas aeruginosa [5] = test: Antibacterial activity against Pseudomonas aeruginosa ATCC 27853 after 24 hrs by serial dilution method; conditions: ATCC 27853, 24 h; method in brief: as §1
Escherichia coli [6] = test: Antibacterial activity against Escherichia coli ATCC 14169 at 1 mg/ml after 24 hrs by agar-diffusion method; conditions: ATCC 14169, 24 h, read-out: IZ; method in brief: as §3
Bacillus subtilis [7] = test: Antibacterial activity against Bacillus subtilis ATCC 6633 after 24 hrs by serial dilution method; conditions: ATCC 6633, 24 h; method in brief: as §1
Fusarium oxysporum [8] = test: Antifungal activity against Fusarium oxysporum ATCC 16417 at 1 mg/ml after 48 hrs by agar-diffusion method; conditions: ATCC 16417, 48 h, read-out: IZ; method in brief: as §4
Botrytis fabae [9] = test: Antifungal activity against Botrytis fabae ATCC 14862 after 48 hrs by serial dilution method; conditions: ATCC 14862, 48 h; method in brief: as §2
Pseudomonas aeruginosa [10] = test: Antibacterial activity against Pseudomonas aeruginosa ATCC 27853 at 1 mg/ml after 24 hrs by agar-diffusion method; conditions: ATCC 27853, 24 h, read-out: IZ; method in brief: as §3
Bacillus thuringiensis [11] = test: Antibacterial activity against Bacillus thuringiensis ATCC 6051 at 1 mg/ml after 24 hrs by agar-diffusion method; conditions: ATCC 6051, 24 h, read-out: IZ; method in brief: as §3
Escherichia coli [12] = test: Antibacterial activity against Escherichia coli ATCC 14169 after 24 hrs by serial dilution method; conditions: ATCC 14169, 24 h; method in brief: as §1
Bacillus subtilis [13] = test: Antibacterial activity against Bacillus subtilis ATCC 6633 after 24 hrs by serial dilution method relative to chloramphenicol
Bacillus thuringiensis [14] = test: Antibacterial activity against Bacillus thuringiensis ATCC 6051 after 24 hrs by serial dilution method relative to chloramphenicol

SMILES	MIC (Bacillus thuringiensis [1]) [µg/mL]	MIC (Fusarium oxysporum [2]) [µg/mL]	zone of inhibition at 1000 µg/mL (Bacillus subtilis [3]) [mm]	zone of inhibition at 1000 µg/mL (Botrytis fabae [4]) [mm]	MIC (Pseudomonas aeruginosa [5]) [µg/mL]	zone of inhibition at 1000 µg/mL (Escherichia coli [6]) [mm]	MIC (Bacillus subtilis [7]) [µg/mL]	zone of inhibition at 1000 µg/mL (Fusarium oxysporum [8]) [mm]	MIC (Botrytis fabae [9]) [µg/mL]	zone of inhibition at 1000 µg/mL (Pseudomonas aeruginosa [10]) [mm]	zone of inhibition at 1000 µg/mL (Bacillus thuringiensis [11]) [mm]	MIC (Escherichia coli [12]) [µg/mL]	Activity (Bacillus subtilis [13]) [%]	Activity (Bacillus thuringiensis [14]) [%]
Cc1nn(-c2ccccc2)c2c1/C(=N/c1ccccn1)CO2	25 (≈ 86.1 µM)	100 (≈ 344 µM)	26	20	6.25 (≈ 21.5 µM)	38	25 (≈ 86.1 µM)	16	50 (≈ 172 µM)	15	25	6.25 (≈ 21.5 µM)	–	–
Cc1nn(-c2ccccc2)c2c1/C(=N/c1nnc[nH]1)CO2	6.25 (≈ 22.3 µM)	100 (≈ 357 µM)	38	19	100 (≈ 357 µM)	15	6.25 (≈ 22.3 µM)	15	50 (≈ 178 µM)	16	38	100 (≈ 357 µM)	–	–
Cc1nn(-c2ccccc2)c2c1/C(=N/c1nc3ccccc3[nH]1)CO2	6.25 (≈ 19 µM)	6.25 (≈ 19 µM)	44	37	50 (≈ 152 µM)	19	3.12 (≈ 9.49 µM)	14	6.25 (≈ 19 µM)	20	37	50 (≈ 152 µM)	–	–
Cc1[nH]n(-c2ccccc2)c(=O)c1C(=O)CN1CCCCC1	6.25 (≈ 20.9 µM)	100 (≈ 334 µM)	43	31	100 (≈ 334 µM)	19	3.12 (≈ 10.4 µM)	14	12.5 (≈ 41.8 µM)	16	38	50 (≈ 167 µM)	–	–
Cc1[nH]n(-c2ccccc2)c(=O)c1C(=O)c1cc2ccccc2o1	6.25 (≈ 19.6 µM)	25 (≈ 78.5 µM)	38	19	12.5 (≈ 39.3 µM)	15	6.25 (≈ 19.6 µM)	26	50 (≈ 157 µM)	33	37	100 (≈ 314 µM)	50	50
Cc1[nH]n(-c2ccccc2)c(=O)c1C(=O)c1oc2ccccc2c1C	6.25 (≈ 18.8 µM)	100 (≈ 301 µM)	37	15	50 (≈ 150 µM)	27	6.25 (≈ 18.8 µM)	15	100 (≈ 301 µM)	19	37	25 (≈ 75.2 µM)	50	50
CC(=O)c1cc(-c2c(C)[nH]n(-c3ccccc3)c2=O)oc1C	6.25 (≈ 21.1 µM)	50 (≈ 169 µM)	42	26	50 (≈ 169 µM)	15	3.12 (≈ 10.5 µM)	20	25 (≈ 84.4 µM)	18	37	100 (≈ 337 µM)	–	–
Cc1[nH]n(-c2ccccc2)c(=O)c1C1=Nc2ccccc2OC1	50 (≈ 164 µM)	100 (≈ 328 µM)	20	15	100 (≈ 328 µM)	19	50 (≈ 164 µM)	15	100 (≈ 328 µM)	15	19	50 (≈ 164 µM)	–	–
Cc1[nH]n(-c2ccccc2)c(=O)c1C(=O)CN1CCOCC1	6.25 (≈ 20.7 µM)	50 (≈ 166 µM)	32	19	50 (≈ 166 µM)	16	12.5 (≈ 41.5 µM)	19	50 (≈ 166 µM)	20	38	100 (≈ 332 µM)	–	–
Cc1[nH]n(-c2ccccc2)c(=O)c1C1=Nc2ccccc2NC1	100 (≈ 329 µM)	100 (≈ 329 µM)	19	20	50 (≈ 164 µM)	15	50 (≈ 164 µM)	15	50 (≈ 164 µM)	19	15	100 (≈ 329 µM)	–	–
Cc1[nH]n(-c2ccccc2)c(=O)c1C1=Nc2ccccc2SC1	100 (≈ 311 µM)	100 (≈ 311 µM)	15	19	100 (≈ 311 µM)	15	100 (≈ 311 µM)	15	50 (≈ 156 µM)	16	15	100 (≈ 311 µM)	–	–
CC(=O)OCC1=C(C(=O)O)N2C(=O)[C@@H](NC(=O)Cc3cccs3)[C@H]2SC1 [CEPHALOTHIN]	6.25 (≈ 15.8 µM)	–	36	–	6.25 (≈ 15.8 µM)	38	6.25 (≈ 15.8 µM)	–	–	37	37	6.25 (≈ 15.8 µM)	–	–
O=C(N[C@H](CO)[C@H](O)c1ccc([N+](=O)[O-])cc1)C(Cl)Cl [CHLORAMPHENICOL]	3.12 (≈ 9.67 µM)	–	42	–	6.25 (≈ 19.3 µM)	37	3.12 (≈ 9.67 µM)	–	–	38	44	6.25 (≈ 19.3 µM)	–	–
C[C@@H]1C[C@@H]([C@H](O)CC2CC(=O)NC(=O)C2)C(=O)[C@@H](C)C1 [CYCLOHEXIMIDE]	–	3.12 (≈ 11.1 µM)	–	42	–	–	–	43	3.12 (≈ 11.1 µM)	–	–	–	–	–
